Measurements: ChEMBL document CHEMBL4689842, “EUbOPEN Chemogenomics Library wave 1” (2021)

Test system: U2OS
Test: Multiplex assay against U2OS
Assay type: toxicity, cell-based
Settings: human
How it was run: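 Cells stained live at seeding with Hoechst33342, BioTracker Green Microtubule Cytoskeleton Dye, MitoTracker Red and Annexin V Alexa Fluor 680 were imaged on a CQ1 microscope at 37°C and 5% CO2 after compound addition. Their classification by CellPathfinder machine-learning gating ran from Hoechst high-intensity objects versus normal cells, to healthy, pyknosed or fragmented nuclei among normal cells, to mitotic or apoptotic among pyknosed cells. Tubulin, mitochondrial-mass and membrane-permeability phenotypes are per cents of healthy-nucleus cells.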

[1] = 12 h, 1 µM, compound concentration 1 uM, replicate 1
[2] = 12 h, 1 µM, compound concentration 1 uM, replicate 2
[3] = 12 h, 10 µM, compound concentration 10 uM, replicate 1
[4] = 12 h, 10 µM, compound concentration 10 uM, replicate 2
[5] = 24 h, 1 µM, compound concentration 1 uM, replicate 1
[6] = 24 h, 1 µM, compound concentration 1 uM, replicate 2
[7] = 24 h, 10 µM, compound concentration 10 uM, replicate 1
[8] = 24 h, 10 µM, compound concentration 10 uM, replicate 2
[9] = 48 h, 1 µM, compound concentration 1 uM, replicate 1
[10] = 48 h, 1 µM, compound concentration 1 uM, replicate 2
[11] = 48 h, 10 µM, compound concentration 10 uM, replicate 1
[12] = 48 h, 10 µM, compound concentration 10 uM, replicate 2

With CN1CCN(c2ccc(OC(F)(F)F)c(Nc3ncc4c(n3)-c3c(c(C(N)=O)nn3CCO)CC4)c2)CC1 [ONVANSERTIB] the “Population Apoptotic (%)” value [1] was 36%, the “Population Fragmented Nuclei (%)” value [1] was 14% and the “Population Healthy Nuclei (%)” value [1] was 78%. For the same molecule, the “Population Hoechst High Intensity Objects (%)” value [1] was 6%, the “Population Membrane Permeable-Phenotype (%)” value [1] was 11% and the “Population Mitochondria Different-Phenotype (%)” value [1] was 10%. The “Population Mitotic Cells (%)” value [1] was 63%, the “Population Normal (%)” value [1] was 94% and the “Population Pyknosed Nuclei (%)” value [1] was 7%. The “Population Tubulin-Different-Phenotype (%)” value [1] was 13%, the “Total Cell Count” value [1] was 569 and the “Population Apoptotic (%)” value [2] was 25%. For the same molecule, the “Population Fragmented Nuclei (%)” value [2] was 11%, the “Population Healthy Nuclei (%)” value [2] was 80% and the “Population Hoechst High Intensity Objects (%)” value [2] was 14%. For the same molecule, the “Population Membrane Permeable-Phenotype (%)” value [2] was 0%, the “Population Mitochondria Different-Phenotype (%)” value [2] was 14% and the “Population Mitotic Cells (%)” value [2] was 75%. The “Population Normal (%)” value [2] was 85%, the “Population Tubulin-Different-Phenotype (%)” value [2] was 16% and the “Total Cell Count” value [2] was 66. For the same molecule, the “Population Apoptotic (%)” value [3] was 72%, the “Population Fragmented Nuclei (%)” value [3] was 10% and the “Population Healthy Nuclei (%)” value [3] was 79%. For the same molecule, the “Population Hoechst High Intensity Objects (%)” value [3] was 6%, the “Population Membrane Permeable-Phenotype (%)” value [3] was 3% and the “Population Mitochondria Different-Phenotype (%)” value [3] was 77%. The “Population Mitotic Cells (%)” value [3] was 27%, the “Population Normal (%)” value [3] was 93% and the “Population Pyknosed Nuclei (%)” value [3] was 10%. The “Population Tubulin-Different-Phenotype (%)” value [3] was 84%, the “Total Cell Count” value [3] was 150 and the “Population Apoptotic (%)” value [4] was 40%. For the same molecule, the “Population Fragmented Nuclei (%)” value [4] was 9%, the “Population Healthy Nuclei (%)” value [4] was 78% and the “Population Hoechst High Intensity Objects (%)” value [4] was 19%. For the same molecule, the “Population Membrane Permeable-Phenotype (%)” value [4] was 0%, the “Population Mitochondria Different-Phenotype (%)” value [4] was 84% and the “Population Mitotic Cells (%)” value [4] was 60%. For the same molecule, the “Population Normal (%)” value [4] was 80%, the “Population Pyknosed Nuclei (%)” value [4] was 12% and the “Population Tubulin-Different-Phenotype (%)” value [4] was 78%. The “Total Cell Count” value [4] was 61, the “Population Apoptotic (%)” value [5] was 35% and the “Population Fragmented Nuclei (%)” value [5] was 14%. The “Population Healthy Nuclei (%)” value [5] was 73%, the “Population Hoechst High Intensity Objects (%)” value [5] was 7% and the “Population Membrane Permeable-Phenotype (%)” value [5] was 12%. The “Population Mitochondria Different-Phenotype (%)” value [5] was 17%, the “Population Mitotic Cells (%)” value [5] was 64% and the “Population Normal (%)” value [5] was 92%. The “Population Pyknosed Nuclei (%)” value [5] was 12%, the “Population Tubulin-Different-Phenotype (%)” value [5] was 18% and the “Total Cell Count” value [5] was 962. The “Population Apoptotic (%)” value [6] was 57%, the “Population Fragmented Nuclei (%)” value [6] was 21% and the “Population Healthy Nuclei (%)” value [6] was 65%. The “Population Hoechst High Intensity Objects (%)” value [6] was 5%, the “Population Membrane Permeable-Phenotype (%)” value [6] was 5% and the “Population Mitochondria Different-Phenotype (%)” value [6] was 32%. For the same molecule, the “Population Mitotic Cells (%)” value [6] was 42%, the “Population Normal (%)” value [6] was 94% and the “Population Pyknosed Nuclei (%)” value [6] was 13%. For the same molecule, the “Population Tubulin-Different-Phenotype (%)” value [6] was 11%, the “Total Cell Count” value [6] was 73 and the “Population Apoptotic (%)” value [7] was 82%. The “Population Healthy Nuclei (%)” value [7] was 79%, the “Population Hoechst High Intensity Objects (%)” value [7] was 4% and the “Population Membrane Permeable-Phenotype (%)” value [7] was 1%. For the same molecule, the “Population Mitochondria Different-Phenotype (%)” value [7] was 77%, the “Population Mitotic Cells (%)” value [7] was 17% and the “Population Normal (%)” value [7] was 95%. The “Population Pyknosed Nuclei (%)” value [7] was 9%, the “Population Tubulin-Different-Phenotype (%)” value [7] was 53% and the “Total Cell Count” value [7] was 151. For the same molecule, the “Population Apoptotic (%)” value [8] was 40%, the “Population Fragmented Nuclei (%)” value [8] was 11% and the “Population Healthy Nuclei (%)” value [8] was 77%. For the same molecule, the “Population Hoechst High Intensity Objects (%)” value [8] was 16%, the “Population Membrane Permeable-Phenotype (%)” value [8] was 5% and the “Population Mitochondria Different-Phenotype (%)” value [8] was 82%. The “Population Mitotic Cells (%)” value [8] was 60%, the “Population Normal (%)” value [8] was 83% and the “Population Pyknosed Nuclei (%)” value [8] was 11%. The “Population Tubulin-Different-Phenotype (%)” value [8] was 55%, the “Total Cell Count” value [8] was 55 and the “Population Apoptotic (%)” value [9] was 62%. For the same molecule, the “Population Fragmented Nuclei (%)” value [9] was 25%, the “Population Healthy Nuclei (%)” value [9] was 56% and the “Population Hoechst High Intensity Objects (%)” value [9] was 5%. The “Population Membrane Permeable-Phenotype (%)” value [9] was 14%, the “Population Mitochondria Different-Phenotype (%)” value [9] was 49% and the “Population Mitotic Cells (%)” value [9] was 37%. The “Population Normal (%)” value [9] was 94%, the “Population Pyknosed Nuclei (%)” value [9] was 18% and the “Population Tubulin-Different-Phenotype (%)” value [9] was 13%. For the same molecule, the “Total Cell Count” value [9] was 1338, the “Population Apoptotic (%)” value [10] was 53% and the “Population Fragmented Nuclei (%)” value [10] was 27%. For the same molecule, the “Population Healthy Nuclei (%)” value [10] was 45%, the “Population Hoechst High Intensity Objects (%)” value [10] was 6% and the “Population Membrane Permeable-Phenotype (%)” value [10] was 24%. For the same molecule, the “Population Mitochondria Different-Phenotype (%)” value [10] was 48%, the “Population Mitotic Cells (%)” value [10] was 46% and the “Population Normal (%)” value [10] was 93%. The “Population Pyknosed Nuclei (%)” value [10] was 27%, the “Population Tubulin-Different-Phenotype (%)” value [10] was 12% and the “Total Cell Count” value [10] was 97. The “Population Apoptotic (%)” value [11] was 91%, the “Population Fragmented Nuclei (%)” value [11] was 17% and the “Population Healthy Nuclei (%)” value [11] was 63%. The “Population Hoechst High Intensity Objects (%)” value [11] was 2%, the “Population Membrane Permeable-Phenotype (%)” value [11] was 5% and the “Population Mitochondria Different-Phenotype (%)” value [11] was 60%. For the same molecule, the “Population Mitotic Cells (%)” value [11] was 8%, the “Population Normal (%)” value [11] was 97% and the “Population Pyknosed Nuclei (%)” value [11] was 19%. For the same molecule, the “Population Tubulin-Different-Phenotype (%)” value [11] was 43%, the “Total Cell Count” value [11] was 153 and the “Population Apoptotic (%)” value [12] was 57%. The “Population Fragmented Nuclei (%)” value [12] was 20%, the “Population Hoechst High Intensity Objects (%)” value [12] was 10% and the “Population Membrane Permeable-Phenotype (%)” value [12] was 28%. For the same molecule, the “Population Mitochondria Different-Phenotype (%)” value [12] was 67%, the “Population Mitotic Cells (%)” value [12] was 42% and the “Population Normal (%)” value [12] was 89%. For the same molecule, the “Population Pyknosed Nuclei (%)” value [12] was 15%, the “Population Tubulin-Different-Phenotype (%)” value [12] was 57% and the “Total Cell Count” value [12] was 59.
